Data reported in ChEMBL document CHEMBL1122872, “Synthesis and biological activities of some pseudo-peptide analogues of tetragastrin: the importance of the peptide backbone” (J Med Chem, 1985).
Residues, ends and D or L forms follow the SMILES beside them. *: point of attachment. Boc = CC(C)(C)OC(=O)*

What was measured:
[1] = Compound was tested in vitro for inhibition of [125I](Leu15)-HG-17 binding to isolated gastric mucosal cells.; type: tissue-based, Rattus norvegicus, Gastric mucosa
Summary of the method: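 Fundic mucosal cells, dispersed by collagenase/EDTA (about 45% parietal cells, 95% viable), were incubated at 5 × 10^6 cells/mL in Earle's medium without bicarbonate (10 mM Hepes, 0.2% BSA, pH 7.4). Incubation was with 20 pM [125I]-(Leu15)-HG-17 for 30 min at 37 °C across a range of peptide concentrations. Nonsaturable binding was taken with 1 × 10^-6 M unlabeled (Nle11)-HG-13. Quadruplicate determinations.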

[2] = system: Rattus norvegicus; experiment: Compound was tested in vivo for activity against gastrin induced acid secretion in rat; antagonist; type: functional, organism-based; details: filed as antagonist
Summary of the method: (§1)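 In anaesthetized rats, peptide in alkaline aqueous solution was given as an iv bolus at various doses together with 80 pmol (Leu15)-HG-17 (submaximal dose). pH was recorded for 40 min. For each dose, H+ output with peptide plus gastrin was divided by output with gastrin alone and expressed as percent inhibition.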

[3] = system: Rattus norvegicus; experiment: Compound was tested in vivo for activity against gastrin induced acid secretion in rat.; type: functional; summary of the method: as §1
[4] = system: Rattus norvegicus; experiment: Compound was tested in vivo for activity against gastrin induced acid secretion in rat; agonist; type: functional, organism-based; details: filed as agonist

IC50 [1] [nM] | SMILES | Activity [2] | ED50 [3] [mg/kg] | Activity [4]
5000 | CC(C)C[C@H](NC(=O)[C@H](Cc1c[nH]c2ccccc12)NC(=O)OC(C)(C)C)C(=O)N[C@H](CN[C@@H](Cc1ccccc1)C(N)=O)CC(=O)O | Antagonist | 15 | 
250 | CC(C)C[C@@H](CN[C@@H](CC(=O)O)C(=O)N[C@@H](Cc1ccccc1)C(N)=O)NC(=O)[C@H](Cc1c[nH]c2ccccc12)NC(=O)OC(C)(C)C | Antagonist | 0.3 | 
300 | CC(C)C[C@H](NC[C@H](Cc1c[nH]c2ccccc12)NC(=O)OC(C)(C)C)C(=O)N[C@@H](CC(=O)O)C(=O)N[C@@H](Cc1ccccc1)C(N)=O |  |  | Agonist
500 | CC(C)C[C@H](NC(=O)[C@H](Cc1c[nH]c2ccccc12)NC(=O)OC(C)(C)C)C(=O)N[C@@H](CC(=O)O)C(=O)N[C@@H](Cc1ccccc1)C(N)=O (Boc-WLDF-NH2) |  |  | Agonist
